Reference: ChEMBL document CHEMBL1781963, “Discovery of novel hepatoselective HMG-CoA reductase inhibitors for treating hypercholesterolemia: a bench-to-bedside case study on tissue selective drug distribution” (Bioorg Med Chem Lett, 2011)

What was measured:
OATP1B1 [1] = molecular target: T1, OATP1B1 (Homo sapiens, UniProt Q9Y6L6); experiment: Drug uptake by human hepatic OATP1B1 transporter expressed in HEK293 cells at 10 uM relative to wild type HEK293 cells; type: ADME, cell-based; details: HEK293 cells expressing OATP1B1, read-out: FC
T1 sequence (Q9Y6L6 whole entry): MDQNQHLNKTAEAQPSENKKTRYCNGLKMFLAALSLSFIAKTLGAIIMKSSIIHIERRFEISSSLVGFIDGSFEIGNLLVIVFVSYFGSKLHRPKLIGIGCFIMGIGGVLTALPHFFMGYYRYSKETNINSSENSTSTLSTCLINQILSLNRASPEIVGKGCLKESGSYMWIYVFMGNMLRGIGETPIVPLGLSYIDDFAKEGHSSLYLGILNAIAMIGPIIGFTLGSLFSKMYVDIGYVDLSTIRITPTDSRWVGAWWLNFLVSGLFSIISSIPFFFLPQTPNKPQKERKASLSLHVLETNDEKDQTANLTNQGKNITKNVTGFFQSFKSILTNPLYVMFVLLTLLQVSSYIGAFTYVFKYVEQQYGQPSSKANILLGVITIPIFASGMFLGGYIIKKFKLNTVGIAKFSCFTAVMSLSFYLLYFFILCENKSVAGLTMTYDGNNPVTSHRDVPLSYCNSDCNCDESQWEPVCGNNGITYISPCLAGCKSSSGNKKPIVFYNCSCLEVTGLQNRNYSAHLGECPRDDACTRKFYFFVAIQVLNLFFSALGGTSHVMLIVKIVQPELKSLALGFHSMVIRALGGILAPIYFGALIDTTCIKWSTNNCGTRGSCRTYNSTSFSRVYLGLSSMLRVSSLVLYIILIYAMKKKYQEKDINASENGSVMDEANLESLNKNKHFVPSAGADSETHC
How it was run: (§1)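 Individual hepatic OATP transporters were over-expressed in CHO or HEK293 cells: rat rOatp1a1, rOatp1a4 and rOatp1b2, and human hOATP1B1, hOATP1B3 and hOATP2B1. Substrate uptake is expressed as fold difference relative to the wild-type parental line. Rosuvastatin/pravastatin served as positive control and midazolam as negative control in each assay.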

Hepatocyte = experiment: Drug uptake in sandwich-cultured rat hepatocytes assessed per mg of protein at 1 uM in presence of rifamycin SV; type: ADME, cell-based
How it was run: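 Rat or human hepatocytes were cultured in sandwich configuration with a Matrigel overlay and compound uptake was measured. Active uptake was assessed by inhibition with the pan-OATP inhibitor rifamycin SV. Rosuvastatin/pravastatin served as positive control and midazolam as negative control.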

[2] = Fraction unbound in human plasma at 0.5 ug/ml; type: ADME, cell-free
How it was run: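 Unbound fraction in rat, dog or human plasma, measured at a drug concentration of 0.5 μg/mL.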

OATP1A1 [3] = molecular target: T2, OATP1A1 (Rattus norvegicus, UniProt P46720); experiment: Drug uptake by rat hepatic OATP1A1 transporters expressed in CHO cells at 1 uM relative to wild type CHO cells; type: ADME, cell-based; details: CHO cells expressing rat OATP1A1, read-out: FC; how it was run: as §1
T2 sequence (P46720 whole entry): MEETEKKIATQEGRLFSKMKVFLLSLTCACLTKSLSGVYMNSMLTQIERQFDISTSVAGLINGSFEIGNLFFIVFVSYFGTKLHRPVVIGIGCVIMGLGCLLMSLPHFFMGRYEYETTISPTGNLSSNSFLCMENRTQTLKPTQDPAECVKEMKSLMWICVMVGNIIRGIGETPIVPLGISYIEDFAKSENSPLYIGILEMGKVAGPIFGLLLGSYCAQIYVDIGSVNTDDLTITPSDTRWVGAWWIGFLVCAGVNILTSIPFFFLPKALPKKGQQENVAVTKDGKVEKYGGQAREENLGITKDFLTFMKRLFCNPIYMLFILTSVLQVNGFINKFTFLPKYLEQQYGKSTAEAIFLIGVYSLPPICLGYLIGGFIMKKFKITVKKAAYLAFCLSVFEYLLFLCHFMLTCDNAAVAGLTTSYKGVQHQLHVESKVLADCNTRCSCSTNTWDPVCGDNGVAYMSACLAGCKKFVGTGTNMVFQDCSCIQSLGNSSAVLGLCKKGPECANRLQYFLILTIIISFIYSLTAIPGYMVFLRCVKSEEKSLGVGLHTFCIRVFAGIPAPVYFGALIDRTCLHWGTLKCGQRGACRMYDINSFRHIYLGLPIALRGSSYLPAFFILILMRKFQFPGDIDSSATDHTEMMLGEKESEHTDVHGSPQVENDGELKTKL

OATP1A1 [4] = molecular target: T2, OATP1A1; experiment: Drug uptake by rat hepatic OATP1A1 transporters expressed in CHO cells at 10 uM relative to wild type CHO cells; type: ADME, cell-based; details: CHO cells expressing rat OATP1A1, read-out: FC; how it was run: as §1
OATP1B1 [5] = molecular target: T1, OATP1B1; experiment: Drug uptake by human hepatic OATP1B1 transporter expressed in HEK293 cells at 1 uM relative to wild type HEK293 cells; type: ADME, cell-based; details: HEK293 cells expressing human OATP1B1, read-out: FC; how it was run: as §1
OATP2B1 = molecular target: T3, OATP2B1 (Homo sapiens, UniProt O94956); experiment: Drug uptake by human hepatic OATP2B1 transporter expressed in HEK293 cells at 1 uM relative to wild-type HEK293 cells; type: ADME, cell-based; details: HEK293 cells expressing human OATP2B1, read-out: FC; how it was run: as §1
T3 sequence (O94956 whole entry): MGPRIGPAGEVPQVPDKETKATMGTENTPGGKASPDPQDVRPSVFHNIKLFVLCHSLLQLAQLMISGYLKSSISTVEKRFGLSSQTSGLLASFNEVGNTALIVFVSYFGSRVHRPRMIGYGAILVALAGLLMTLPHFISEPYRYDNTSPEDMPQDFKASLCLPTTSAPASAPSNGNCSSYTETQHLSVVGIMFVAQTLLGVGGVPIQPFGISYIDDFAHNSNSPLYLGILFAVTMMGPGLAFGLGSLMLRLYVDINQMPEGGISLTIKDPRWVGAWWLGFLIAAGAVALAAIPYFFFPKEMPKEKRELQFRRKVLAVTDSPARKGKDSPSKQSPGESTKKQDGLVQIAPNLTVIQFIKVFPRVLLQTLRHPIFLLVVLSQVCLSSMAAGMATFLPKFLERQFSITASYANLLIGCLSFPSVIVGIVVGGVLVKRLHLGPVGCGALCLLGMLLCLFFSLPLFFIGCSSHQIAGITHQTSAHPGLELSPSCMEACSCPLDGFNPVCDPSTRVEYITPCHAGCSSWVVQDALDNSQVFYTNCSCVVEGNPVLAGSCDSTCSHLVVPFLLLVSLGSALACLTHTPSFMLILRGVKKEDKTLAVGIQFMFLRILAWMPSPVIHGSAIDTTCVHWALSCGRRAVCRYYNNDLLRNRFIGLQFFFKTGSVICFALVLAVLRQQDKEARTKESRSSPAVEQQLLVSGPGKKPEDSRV

L6 = experiment: Selectivity ratio of IC50 for cholesterol synthesis in rat L6 cells to IC50 for cholesterol synthesis in rat hepatocytes

Row | Structure (SMILES) | uptake ratio at 10 µM (OATP1B1 [1]) | Drug uptake (Hepatocyte) | fraction unbound at 0.5 ug/ml [2] | uptake ratio at 1 µM (OATP1A1 [3]) | uptake ratio at 10 µM (OATP1A1 [4]) | uptake ratio at 1 µM (OATP1B1 [5]) | uptake ratio at 1 µM (OATP2B1) | Ratio IC50 (L6)
1 | CC(C)c1nc(N(C)S(C)(=O)=O)nc(-c2ccc(F)cc2)c1/C=C/[C@@H](O)C[C@@H](O)CC(=O)O [ROSUVASTATIN] | 69.6 | 97% | 0.17 | 8.2 | 5.3 | 14.4 | 5.5 | 830
2 | CC[C@H](C)C(=O)O[C@H]1C[C@H](O)C=C2C=C[C@H](C)[C@H](CC[C@@H](O)C[C@@H](O)CC(=O)O)[C@H]21 [PRAVASTATIN] | 223 |  |  | 2.4 | 3.9 | 73.7 |  | 
3 | O=C([O-])C[C@H](O)C[C@H](O)CCn1c(-c2ccc(F)cc2)nc(C(=O)NCc2cccc(F)c2)c1C1CC1.[Na+] | 84.9 | 100% | 0.29 | 5.8 | 4.4 | 49 | 7.1 | 4440
4 | Cc1ccc(CNC(=O)c2nn(-c3ccc(F)cc3)c(CC[C@@H](O)C[C@@H](O)CC(=O)O)c2C(C)C)cc1 | 18.4 | 98% | 0.051 | 3.6 | 4.2 | 21.6 | 2.1 | 810
5 | Cc1ncc2n1-c1ccc(Cl)cc1C(c1ccccc1F)=NC2 [MIDAZOLAM] | 0.9 |  |  | 1.6 | 1.7 | 0.6 | 0.8 | 
